An excerpt weighted towards active compounds, which were near 2.2% of everything screened.
GPR7 antagonist: antagonists of human GPR7 (neuropeptides B/W receptor 1); GPR7-expressing cells, fluorescence antagonist assay; inhibition, % at 4.4 µM; 1.1% of 290,000 active; in the data active means inhibition above about 16%, passing the limit was not always enough;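 further: cells stimulated with the agonist NPW; 0% = agonist with vehicle and 100% = vehicle without agonist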
DNA FID counter: counter-screen for HCV NS3 helicase inhibitors: DNA intercalator displacement; DNA fluorescent intercalator displacement, fluorescence; inhibition, % at 7.9 µM; 0.17% of 290,000 active; in the data active means inhibition above about 37%;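 further: 0% = vehicle and 100% = reference compound; higher means more ethidium bromide displaced from hairpin DNA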
core dimer inh: blocks dimerization of HCV core protein | TR-FRET GST/Flag-core106 dimerization, 1536-well | inhibition, % at 5 µM | 0.33% of 300,000 active | AID 1899;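 active means inhibition above the mean of all tested compounds plus 3 SD, set per screening campaign, cut at about 45% in these data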
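Assay system – GST-tagged and Flag-tagged HCV core protein residues 1-106 · Quantity – core106 proteins, GST 13.5 nM and Flag 17 nM · Benchmarks – unlabelled core106 and no-GST-core106 wells · Read-out basis – percent inhibition of core106 dimerization signal · Detection – time-resolved FRET, ex 340 nm, em 617 and 671 nm · Schedule – 4 h at 22.5 °C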
DAGLB inhibitor: blocks human DAGLB lipase activity | Q8NCG7 | AID 504411 | 0.059% of 340,000 active | inhibition, % at 5.17 µM | HEK293T DAGLB membrane lysate, EnzChek fluorogenic substrate; in the data active means inhibition above about 34%;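 further: 0% = enzyme with vehicle and 100% = wells lacking enzyme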
Target sequence (Q8NCG7 whole entry, looked up): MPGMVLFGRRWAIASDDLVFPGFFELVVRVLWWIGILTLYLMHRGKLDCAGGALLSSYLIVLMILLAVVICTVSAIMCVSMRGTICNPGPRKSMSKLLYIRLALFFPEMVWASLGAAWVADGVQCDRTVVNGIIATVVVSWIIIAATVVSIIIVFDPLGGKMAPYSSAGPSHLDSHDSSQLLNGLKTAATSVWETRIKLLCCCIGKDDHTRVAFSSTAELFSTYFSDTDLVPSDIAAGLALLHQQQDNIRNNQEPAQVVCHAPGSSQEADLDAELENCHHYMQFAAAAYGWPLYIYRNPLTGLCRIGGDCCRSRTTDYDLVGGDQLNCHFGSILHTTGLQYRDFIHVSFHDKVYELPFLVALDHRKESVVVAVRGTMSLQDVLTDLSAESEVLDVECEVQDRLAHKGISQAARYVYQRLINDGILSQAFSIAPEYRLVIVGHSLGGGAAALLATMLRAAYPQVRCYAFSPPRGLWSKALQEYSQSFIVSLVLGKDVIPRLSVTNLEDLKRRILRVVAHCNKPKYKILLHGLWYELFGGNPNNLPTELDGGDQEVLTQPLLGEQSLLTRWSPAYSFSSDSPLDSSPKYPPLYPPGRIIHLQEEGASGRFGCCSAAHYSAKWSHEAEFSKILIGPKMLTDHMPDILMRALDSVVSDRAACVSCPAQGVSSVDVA
GRK2 inh: blocks RNA aptamer binding to human GRK2 | inhibition of aptamer binding, % at 10 µM | AID 488847 | bead flow cytometry, FAM-aptamer displacement from GRK2 | P25098 | 0.59% of 330,000 active;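 active means inhibition of aptamer binding above 40%, roughly 3 SD of noise, on plates passing a quality check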;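 further: median bead fluorescence of bound FAM aptamer so fluorescent compounds give negative values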
HCV NS3 hel inh: inhibitors of Hepatitis C virus NS3 helicase; NS3 helicase DNA unwinding, Cy5 molecular beacon fluorescence; 0.56% of 290,000 active; inhibition, % at 10.9 µM;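 active means inhibition above the mean of all tested compounds plus 3 SD, set per campaign, cut at about 35% in these data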;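 further: 0% = DMSO wells and 100% = thioflavine S control wells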
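System: NS3 helicase fragment of HCV / Schedule: 1 h at 25 °C / Control set: DMSO alone as 0% and 110 µM thioflavine S as 100% / Reagent: Cy5/quencher beacon DNA duplex and ATP to start / Technique: Cy5 fluorescence / Replication: singlicate / Evaluation: % inhibition of end-to-start signal ratio versus controls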
* hit, by the source's call.

COc1ccc(C(=O)N[C@H](C(=O)Nc2cccc(S(=O)(=O)N3CCOCC3)c2)C(C)C)cc1 was read as DAGLB inhibitor -2.
`C/C(=N\NC(=O)c1cccc(S(=O)(=O)N2CCCC2)c1)c1ccc(C)cc1` gave core dimer inh 2, DAGLB inhibitor -1 and GRK2 inh 0.
Screening O=c1ccc2cc3c([nH]c4ccc(Br)cc43)oc-2c1O returned GPR7 antagonist -1, DNA FID counter -6, core dimer inh 1, DAGLB inhibitor 43*, GRK2 inh 5 and HCV NS3 hel inh 31.
For COc1cc(/C=C2\CCCc3c2nc2ccccc2c3C(=O)O)cc(Br)c1O the results were GPR7 antagonist -9, DNA FID counter -19, core dimer inh -14, DAGLB inhibitor 5, GRK2 inh 0 and HCV NS3 hel inh 17.
Screening C=C(C)CNC(=O)c1ccc(OC2CCN(S(=O)(=O)N(C)C)CC2)cc1 returned GPR7 antagonist -1, DNA FID counter -23, core dimer inh 2, DAGLB inhibitor 0, GRK2 inh 1 and HCV NS3 hel inh 2.
O=C(Nc1ccc2c(c1)OCO2)c1cnn2cccnc12 was read as GPR7 antagonist 17*, DNA FID counter 0, core dimer inh 1, DAGLB inhibitor -2, GRK2 inh 5 and HCV NS3 hel inh 17.
CCCCNCCCOc1ccc(C)cc1Br was read as GPR7 antagonist 0, DNA FID counter 28, core dimer inh -1, DAGLB inhibitor -3, GRK2 inh 0 and HCV NS3 hel inh -8.
For CCC(=O)c1cc2c(C)cc(=O)oc2c(C)c1OC(C)=O the results were GPR7 antagonist -9, DNA FID counter -4, core dimer inh 8, DAGLB inhibitor -1, GRK2 inh 83* and HCV NS3 hel inh -12.
Screening Cc1ccc(NC(=O)Nc2ccc(F)c(Cl)c2)cc1 returned GPR7 antagonist 29*, DNA FID counter 5, core dimer inh 0, DAGLB inhibitor -8, GRK2 inh 0 and HCV NS3 hel inh -5.
`CC(C)CC(C(=O)Nc1oc(-c2ccccc2)c(-c2ccccc2)c1C#N)N1C(=O)c2ccccc2C1=O` (stereo unspecified) gave GPR7 antagonist -12, DNA FID counter -15, core dimer inh 76*, DAGLB inhibitor 7, GRK2 inh 1 and HCV NS3 hel inh 2.
For CSc1ncccc1C(=O)Nc1ccc(F)c(F)c1F the results were GPR7 antagonist 15*, DNA FID counter 3, core dimer inh -2, DAGLB inhibitor -1, GRK2 inh 0 and HCV NS3 hel inh -12.
`S=c1[nH]nc(-c2ccco2)n1-c1ccc(Br)cc1` gave core dimer inh 2, DAGLB inhibitor -1 and GRK2 inh 2.
CSc1sccc1/C=N/O was read as GPR7 antagonist 6, DNA FID counter -1, core dimer inh -4, DAGLB inhibitor -2, GRK2 inh 0 and HCV NS3 hel inh 6.
`Cc1ccc2c(c1C)NC(C(=O)O)C1CC=CC21` (stereo unspecified) gave core dimer inh 71*, DAGLB inhibitor 5 and GRK2 inh 47*.
Screening C[C@]1(CC/C(=C/CO)CO)[C@H](CO)CC[C@@]23COC(=O)C2=CCC[C@@H]31 returned core dimer inh 3, DAGLB inhibitor -1 and GRK2 inh 0.
Screening CCC1(c2ccc(F)cc2)NC(=O)NC1=O (stereo unspecified) returned GPR7 antagonist 3, DNA FID counter -2, core dimer inh -3, DAGLB inhibitor 0, GRK2 inh 4 and HCV NS3 hel inh 3.
For COc1ccccc1/C=C(/C(=O)OCC(=O)NCc1ccccc1)c1ccccc1 the results were GPR7 antagonist -10, DNA FID counter -30, core dimer inh -2, DAGLB inhibitor -10, GRK2 inh 0 and HCV NS3 hel inh -10.
`CCOC(=O)Nc1cc(OC)cc2ccc(C)nc12` gave DAGLB inhibitor -6.
COc1ccc(CN2C(=O)Cc3c2nc(N)c2c(N)nc(N4CCCCC4)c(C#N)c32)cc1 was read as GPR7 antagonist 2, DNA FID counter -11, core dimer inh 56*, GRK2 inh 7 and HCV NS3 hel inh 29.
`CC12CCC(=O)N1C(C(=O)Nc1nc(-c3ccccc3Cl)cs1)CS2` (stereo unspecified) gave core dimer inh 5, DAGLB inhibitor -3 and GRK2 inh 6.
`CCCCC(O)(CCCC)C(=O)N/N=C(\C)c1ccc(Cl)cc1` gave GPR7 antagonist 20*, DNA FID counter -18, core dimer inh 0, DAGLB inhibitor -2, GRK2 inh 0 and HCV NS3 hel inh 23.
`COc1ccccc1/C=C(/CC(=O)NCc1ccccc1)c1nc2ccccc2s1` gave GPR7 antagonist -7, DNA FID counter -17, core dimer inh 49*, DAGLB inhibitor -12, GRK2 inh 0 and HCV NS3 hel inh 12.
For COc1ccc(Nc2ccnc3ccccc23)cc1 the results were GPR7 antagonist -4, DNA FID counter 4, core dimer inh -4, DAGLB inhibitor -1, GRK2 inh 0 and HCV NS3 hel inh -5.
C[C@@H](NCCCn1ccc(NC(=O)OCc2ccccc2)nc1=O)c1cccc2ccccc12 was read as DAGLB inhibitor -2.
Cc1ccc(/C=C2\CCC3=C2OC(N)=C(C#N)C3c2ccc(C)cc2)cc1 (stereo unspecified) was read as GPR7 antagonist 2, DNA FID counter -15, core dimer inh 76*, DAGLB inhibitor -90, GRK2 inh 0 and HCV NS3 hel inh 32.
CCOc1ccc(OCCC(=O)OCC(=O)Nc2ccc(Cl)cn2)cc1 was read as core dimer inh 5, DAGLB inhibitor -2 and GRK2 inh 2.
Screening N#CC1(NC(=O)COC(=O)/C=C/c2ccc3ccccc3n2)CCCCC1 returned GPR7 antagonist -10, DNA FID counter -21, core dimer inh 48*, DAGLB inhibitor 0, GRK2 inh 0 and HCV NS3 hel inh 4.
O=S(=O)(/N=S1\CC=CCN1S(=O)(=O)c1ccccc1)c1ccccc1 (stereo unspecified) was read as DAGLB inhibitor -3.
